Compounds with a hit are over-represented: about 5.9% of the library has one in this group of screens.
T cruzi growth-1: blocks T. cruzi growth in NIH3T3 culture | inhibition, % at 8.34 µM | AID 624255 | hit rate 5.9% among 77,000 | T. cruzi beta-gal in NIH3T3, GalScreen luminescence, 90 h;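 active = mean inhibition above about 93%, with at least 55% of replicates each passing it, limit read from the data, passing the limit was not always enough; inconclusive = only one of those two conditions holds; inactive = neither condition holds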
Pf Dd2 inh: inhibitors of Plasmodium falciparum Dd2 growth. AID 1159554. hit rate 2.3% among 94,000. P. falciparum Dd2 growth, SYBR Green, 72 h; active compounds read low. activity change, % at 10 µM; in the data active = activity change below about -80%; inconclusive = no clear call, values can overlap the other calls
GASC1 inh: blocks human GASC-1 (KDM4C) demethylase activity | Q9H3R0 | GST-KDM4C 2-372, H3K9me3 peptide, LANCE TR-FRET | inhibition, % at 12.5 µM | hit rate 0.15% among 96,000 | AID 720574;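 active = mean replicate inhibition above about 25%, with at least 55% of replicates also reaching it, limit read from the data, passing the limit was not always enough; inconclusive = only one of those two conditions met; inactive = neither condition met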
Target sequence (Q9H3R0 2-372 limits assumed): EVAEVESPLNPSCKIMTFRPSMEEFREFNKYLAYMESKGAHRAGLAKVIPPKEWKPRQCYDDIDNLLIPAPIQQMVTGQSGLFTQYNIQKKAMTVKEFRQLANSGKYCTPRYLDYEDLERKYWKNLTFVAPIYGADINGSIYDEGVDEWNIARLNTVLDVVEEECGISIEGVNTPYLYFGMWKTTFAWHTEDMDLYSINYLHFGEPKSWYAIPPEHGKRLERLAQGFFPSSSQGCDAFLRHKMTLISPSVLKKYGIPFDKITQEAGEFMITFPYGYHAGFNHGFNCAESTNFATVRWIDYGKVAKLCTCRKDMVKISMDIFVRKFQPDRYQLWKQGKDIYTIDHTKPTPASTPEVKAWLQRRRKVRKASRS
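Compound: one test concentration per compound; Material: GST-GASC-1 enzyme fragment 2-372; Amount: GASC-1 enzyme at 10 nM final in reaction; Also added: H3K9me3 peptide substrate, Fe(II), 2-oxoglutarate; Technique: LANCE TR-FRET; Times: 30 min demethylation and 1 h detection at room temperature.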
IDH1 R132H inh: blocks human IDH1 R132H reductase activity; O75874; diaphorase/resazurin fluorescence, 60 min; inhibition, % at 10 µM; hit rate 0.18% among 70,000; AID 624101; in the data active = inhibition above about 34%; inconclusive = no clear call, values can overlap the other calls; inactive = below about 11%
T cruzi growth-2: Trypanosoma cruzi proliferation inhibition. T. cruzi beta-gal in NIH3T3, GalScreen luminescence, 90 h. inhibition, % at 8.35 µM. shares compounds with T cruzi growth-1. AID 651739. hit rate 72% among 5,600;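 active = mean replicate inhibition above about 95% and at least 55% of replicates individually reaching it, limit read from the data; inconclusive = only one of the two criteria is met; inactive = neither criterion is met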
T cruzi growth-3: Trypanosoma cruzi proliferation inhibition; T. cruzi beta-gal in NIH3T3, GalScreen luminescence, 90 h; shares compounds with T cruzi growth-1; AID 651740; hit rate 21% among 5,600; inhibition, % at 2.09 µM;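 active = mean inhibition above about 95%, with at least 55% of replicates also reaching it, limit read from the data; inconclusive = meets just one of the two conditions; inactive = meets neither condition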
NIH3T3 tox: NIH/3T3 (mouse) viability loss; shares compounds with T cruzi growth-1; NIH/3T3 viability, CellTiter-Glo ATP luminescence, 90 h; cytotoxicity (signal decrease), % at 8.35 µM; hit rate 14% among 5,600;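 active = mean signal decrease across replicates above about 35% based on untreated-well scatter, with enough replicates individually passing, limit read from the data; inconclusive = no rule stated though some were filed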
NIH3T3 tox 2: NIH/3T3 (mouse) viability loss | inhibition, % at 24.9 µM | hit rate 56% among 5,600 | AID 651744 | NIH/3T3 viability, CellTiter-Glo ATP luminescence, 90 h | shares compounds with T cruzi growth-1;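 active = mean loss of cell viability signal at or above a set limit, and enough replicates individually reaching it; inconclusive = meets only the mean limit or only the replicate share; inactive = meets neither condition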
Of the large screens only hits and unclear results are named; the others gave an inactive call (follow-up assays come after a bar, where shown); ! = not confirmed by another sample.

C[C@H]1CN([C@@H](C)CO)C(=O)Cc2cc(NS(C)(=O)=O)ccc2O[C@@H]1CN(C)Cc1ccc(Cl)c(Cl)c1	none
C[C@H]1CN([C@@H](C)CO)C(=O)c2cc(NS(=O)(=O)c3ccccc3)ccc2O[C@@H]1CN(C)Cc1ccc(C(F)(F)F)cc1	T cruzi growth-1 104 | T cruzi growth-2 inactive | T cruzi growth-3 inactive | NIH3T3 tox inactive | NIH3T3 tox 2 39
C[C@@H]1CN([C@H](C)CO)C(=O)c2cc(NC(=O)Nc3cccc4ccccc34)ccc2O[C@@H]1CN(C)Cc1ccc(Cl)c(Cl)c1	T cruzi growth-1 inconclusive | T cruzi growth-2 inactive | T cruzi growth-3 inactive | NIH3T3 tox 36 | NIH3T3 tox 2 25
C[C@@H]1CN([C@@H](C)CO)C(=O)c2cc(NC(=O)Nc3ccccc3)ccc2O[C@@H](C)CCCCO[C@H]1CN(C)CC1CCCCC1	T cruzi growth-1 97.0 | T cruzi growth-2 inactive | T cruzi growth-3 inactive | NIH3T3 tox inactive | NIH3T3 tox 2 inactive
OCc1ccc(COc2ccc3ccncc3c2)cc1	none (no result: T cruzi growth-1, Pf Dd2 inh, GASC1 inh)
Cc1noc(C)c1NC(=O)Nc1ccc2c(c1)C(=O)N(C)[C@H]1CC[C@@H](CC(=O)N[C@H]3CCN(Cc4ccccc4)C3)O[C@@H]1CO2	T cruzi growth-1 104.4 (no result: IDH1 R132H inh) | T cruzi growth-2 inactive | T cruzi growth-3 inactive | NIH3T3 tox inactive | NIH3T3 tox 2 inactive
C/C=C/c1ccc2c(c1)O[C@@H](CN(C)C(=O)Nc1ccccc1)[C@H](C)CN([C@H](C)CO)S2(=O)=O	none
CC(Oc1ccc(C(C)(C)C)cc1)c1nc(-c2cccnc2)no1 (stereo not given)	none (no result: T cruzi growth-1, Pf Dd2 inh, GASC1 inh)
CC(=O)N1CCCCN2[C@H](CO)[C@@H](c3ccc(-c4cccc(C)c4)cc3)[C@@H]2C1	none (no result: IDH1 R132H inh)
O=C(Nc1ccc(F)cc1)N1CCCCN2[C@H](CO)[C@H](c3ccc(C#CC4CC4)cc3)[C@H]2C1	none (no result: IDH1 R132H inh)
CC(C)NC(=O)N1CCCCN2[C@@H](CO)[C@@H](c3ccc(C#CC4CC4)cc3)[C@@H]2C1	T cruzi growth-1 107 (no result: IDH1 R132H inh) | T cruzi growth-2 111 | T cruzi growth-3 inactive | NIH3T3 tox inactive | NIH3T3 tox 2 49
C[C@@H]1CN([C@H](C)CO)S(=O)(=O)c2ccc(C#Cc3ccccc3)cc2O[C@@H]1CN(C)C(=O)Nc1ccccc1	none
CCCNC(=O)[C@H]1[C@H](CO)[C@H]2Cn3c(ccc(-c4cccc(OC)c4)c3=O)[C@@H]1N2CCC	none (no result: IDH1 R132H inh)
CCn1c(SCC(=O)Nc2ccc(Cl)cc2C)nnc1-c1ccc(Cl)cc1	none (no result: T cruzi growth-1, Pf Dd2 inh, GASC1 inh)
COc1ccc2c3c(n(C)c2c1)[C@@H](CO)N(C(=O)Nc1ccc(F)cc1)CC31CN(S(=O)(=O)c2cccc(C)c2)C1	none (no result: T cruzi growth-1, IDH1 R132H inh)
COc1ccc(C#Cc2cnc3c(c2)C(=O)N([C@H](C)CO)C[C@H](C)[C@@H](CN(C)C(=O)Nc2cccc(OC)c2)O3)cc1	T cruzi growth-1 110.0! | T cruzi growth-2 96.2 | T cruzi growth-3 inactive | NIH3T3 tox inactive | NIH3T3 tox 2 29.0
CN(CC(=O)Nc1ccccc1C#N)S(=O)(=O)c1ccc(Br)cc1	none (no result: T cruzi growth-1, Pf Dd2 inh, GASC1 inh)
C[C@@H]1CCCCO[C@@H](CN(C)CC2CC2)[C@H](C)CN([C@@H](C)CO)C(=O)c2cc(NC(=O)Nc3ccccc3)ccc2O1	none (no result: IDH1 R132H inh)
CS(=O)(=O)N(CC(=O)Nc1ccc(Br)cc1)c1ccc(Cl)c(C(F)(F)F)c1	none (no result: T cruzi growth-1, Pf Dd2 inh, GASC1 inh)
C[C@@H]1CCCCO[C@@H](CN(C)Cc2ccc(C(=O)O)cc2)[C@H](C)CN([C@H](C)CO)C(=O)c2cc(NC(=O)C3CCCCC3)ccc2O1	none
Cc1ccc(C(C)C)c(OCC(=O)/C=C2\Sc3ccccc3N2C)c1	none (no result: T cruzi growth-1, Pf Dd2 inh, GASC1 inh)
COc1ccc2c3c([nH]c2c1)[C@H](CO)N(C(=O)CN(C)C)CC31CN(CC2CCOCC2)C1	none (no result: T cruzi growth-1, IDH1 R132H inh)
C[C@H](CO)N1C[C@H](C)[C@@H](CN(C)Cc2ccc(C(=O)Nc3ccccc3N)cc2)OCc2cnnn2CCCC1=O	T cruzi growth-1 110.0 (no result: IDH1 R132H inh) | T cruzi growth-2 105.6 | T cruzi growth-3 inactive | NIH3T3 tox inactive | NIH3T3 tox 2 inconclusive
O=C1C(=O)N(Cc2cccnc2)C(c2ccccn2)C1C(=O)c1cccs1 (stereo not given)	none (no result: T cruzi growth-1, Pf Dd2 inh, GASC1 inh)
COc1ccc(C#Cc2ccc3c(c2)O[C@H](CN(C)C(=O)NC2CCCCC2)[C@H](C)CN([C@H](C)CO)S3(=O)=O)cc1	T cruzi growth-1 inconclusive | T cruzi growth-2 inconclusive | T cruzi growth-3 113 | NIH3T3 tox inactive | NIH3T3 tox 2 inactive
Cc1cc(C)cc(N(C(C)C(=O)Nc2cccc(Cl)c2)S(C)(=O)=O)c1 (stereo not given)	none (no result: T cruzi growth-1, Pf Dd2 inh, GASC1 inh)
Cc1ccccc1-c1ccc([C@H]2[C@@H](CO)N3CCCCN(C(=O)CN4CCOCC4)C[C@@H]23)cc1	T cruzi growth-1 inconclusive (no result: IDH1 R132H inh) | T cruzi growth-2 inactive | T cruzi growth-3 inactive | NIH3T3 tox inactive | NIH3T3 tox 2 inactive
Cc1[nH]c2ccccc2c1C(=O)CSc1ncnc2sc(C)c(C)c12	none (no result: T cruzi growth-1, Pf Dd2 inh, GASC1 inh)
C[C@@H]1CN([C@@H](C)CO)S(=O)(=O)c2ccc(-c3ccccc3)cc2O[C@H]1CN(C)Cc1ccccc1	none
Cc1ccc(S(=O)(=O)N(C)C[C@H]2OCCCC[C@@H](C)Oc3ccc(NC(=O)Nc4ccccc4)cc3C(=O)N([C@@H](C)CO)C[C@H]2C)cc1	T cruzi growth-1 inconclusive | T cruzi growth-2 106 | T cruzi growth-3 103 | NIH3T3 tox inactive | NIH3T3 tox 2 inactive

Screens from PubChem.
